For test [1], the target named is T1, M. tuberculosis ICL1 (Mycobacterium tuberculosis, UniProt P9WKK7).
T1 sequence (P9WKK7 1-428): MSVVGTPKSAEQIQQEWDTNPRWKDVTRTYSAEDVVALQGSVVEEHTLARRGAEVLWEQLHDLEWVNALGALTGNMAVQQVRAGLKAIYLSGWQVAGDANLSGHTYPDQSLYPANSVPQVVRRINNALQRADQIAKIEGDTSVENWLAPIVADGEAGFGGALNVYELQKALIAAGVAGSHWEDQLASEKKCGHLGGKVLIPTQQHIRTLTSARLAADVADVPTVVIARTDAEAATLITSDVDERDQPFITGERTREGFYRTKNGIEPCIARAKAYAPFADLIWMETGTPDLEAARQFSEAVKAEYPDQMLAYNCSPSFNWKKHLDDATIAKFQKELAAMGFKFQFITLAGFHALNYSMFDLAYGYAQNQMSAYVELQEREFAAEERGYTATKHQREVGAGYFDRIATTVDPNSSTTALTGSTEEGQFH
Description: 1H NMR ICL1 enzyme kinetics. The format is biochemical. The settings on record: methylisocitrate as substrate, 190 nM ICL1, 5 mM MgCl2.

The target of test [2] is T1, M. tuberculosis ICL1. Description: 1H NMR assay of ICL1-catalysed turnover of DL-isocitrate. The format is biochemical. The settings on record: for single concentration inhibition of ICL1: 100 μM inhibitor, 190 nM ICL1, 1 mM DL-isocitrate, 5 mM MgCl2. Summed up:
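Recombinant ICL1 from E. coli BL21(DE3), purified by His-trap and gel filtration. Reactions in 50 mM Tris-D11 pH 7.5, 90% H2O/10% D2O at 300 K. 1H spectra with excitation-sculpting water suppression every ~1.3 min track the isocitrate decrease and the succinate singlet at 2.3 ppm. Initial rates from 15–20 min; inhibitors at varied concentrations; triplicates; IC50 by 3-parameter sigmoid fit.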

A further test relates to ICL1. The settings on record: DL-isocitrate as substrate, LDH assay; cited from earlier work.

The structures appear in SMILES notation.

Consider `C[C@](CC(=O)O)(C(=O)O)[C@H](O)C(=O)O` [methylisocitrate], for which the “substrate concentration above which substrate inhibition was observed” value at M. tuberculosis ICL1 [1] is “exceeded 1 mM”.

As for `CCOC(=O)c1ccc(CC(=O)c2oc3cc(O)ccc3c2C)o1` [Compound 29], at M. tuberculosis ICL1 [2], the concentration for half-maximal inhibition (IC50) was above 100 µM and the “single concentration inhibition of ICL1” value is recorded as “significantly inhibited ICL1”.

As to `O=C(O)CC[N+](=O)[O-]` [3-Nitropropionate, reference compound], the “single concentration inhibition of ICL1” value at M. tuberculosis ICL1 [2] is “most potent inhibitor”.

Turning to `COC(=O)C=CC(=O)c1ccc(OC)cc1` [Methyl-4-(4-methoxyphenyl)-4-oxobut-2-enoate, reference compound], the “single concentration inhibition of ICL1” value on M. tuberculosis ICL1 [2] is “weakest of the four tested”.

On to `CCOC(=O)c1cc2cc(CC(=O)c3ccc(O)cc3O)ccc2o1` [Compound 38], for which, on M. tuberculosis ICL1 [2], the IC50 was above 100 µM and the “single concentration inhibition of ICL1” value is “significantly inhibited ICL1”.

Consider `O=C(O)CC(C(=O)O)C(O)C(=O)O` (racemic) [DL-isocitrate, DL-Isocitrate], for which, in the test with ICL1, the Km was 190 µM and the kcat is 5.24 s^–1.

What is called IC50 is the concentration that gives 50% inhibition. A high value points to weaker potency. What is called Km is the concentration of substrate that gives half-maximal velocity.

(Values after article PMC6072051 (MedChemComm, 2017).)
